32 compounds from ChEMBL document CHEMBL4371052, “Diarylcarbonates are a new class of deubiquitinating enzyme inhibitor” (Bioorg Med Chem Lett, 2019) can be followed below.

Experiment [1] in a line: Inhibition of deubiquitinase in HEK293T cells expressing N-terminal HA-tagged ubiquitin assessed as stabilization of HMW-Ub proteins after 2 hrs by Western blot analysis. The class given is cell-based, Homo sapiens. In general terms: Immunoblotting shows a protein as a band on a membrane.
Experiment [2] addresses Ubiquitin carboxyl-terminal hydrolase 7 (Homo sapiens) (UniProt Q93009). Briefly: Inhibition of recombinant His6-tagged USP7 catalytic domain (unknown origin) assessed as association constant using Ub-AMC as substrate by fluorescence assay.
The nature of experiment [3]: Inhibition of deubiquitinase in HEK293T cells assessed as stabilization of K48-linked HMW-Ub protein by Western blot analysis. It counts as cell-based, Homo sapiens.
Experiment [4] is described as follows: Inhibition of deubiquitinase in COS1 cells expressing N-terminal HA-tagged ubiquitin assessed as stabilization of HMW-Ub proteins by Western blot analysis. The class given is cell-based, Chlorocebus aethiops. The gist of the method:
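HMW-Ub decomposition followed in lysates of Cos-1 cells expressing HA-Ub; EC50 from inhibition of HMW-Ub loss; mean ± s.e.m. of at least 3 independent experiments.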

Experiment [5] has as its target Ubiquitin carboxyl-terminal hydrolase 9X (Homo sapiens) (UniProt Q93008). Briefly: Inhibition of USP9x in human K562 cells assessed as decrease in Bcr-Abl expression at 50 uM measured after 2 hrs by Western blot analysis. The class given is cell-based. Put shortly: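 K562 cells treated with 50 μM compound for 2 h. Lysates were sonicated in SDS, and Bcr-Abl was immunoblotted with anti-Abl antibody.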

For experiment [6], the target named is T1, Papain (Carica papaya) (UniProt P00784).
T1 sequence (whole entry): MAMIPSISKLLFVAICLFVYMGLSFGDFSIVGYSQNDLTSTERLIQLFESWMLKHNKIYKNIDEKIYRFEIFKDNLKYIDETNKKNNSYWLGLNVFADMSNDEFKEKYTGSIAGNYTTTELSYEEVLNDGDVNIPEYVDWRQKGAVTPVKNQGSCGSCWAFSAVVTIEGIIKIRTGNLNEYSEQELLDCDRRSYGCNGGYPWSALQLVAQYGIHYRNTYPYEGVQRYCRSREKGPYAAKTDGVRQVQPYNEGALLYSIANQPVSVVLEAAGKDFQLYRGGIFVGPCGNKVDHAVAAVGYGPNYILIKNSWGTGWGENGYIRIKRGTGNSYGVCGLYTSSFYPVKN
The experiment is described as follows: Inhibition of papaya papain at 100 uM using Z-Arg-AMC as substrate preincubated for 30 mins followed by substrate addition by fluorescence assay. The gist of the method:
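Enzyme (papain or ficin) preincubated 30 min with inhibitor at 100 μM, then Z-Arg-AMC substrate added at 300 μM; AMC release followed.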

Experiment [7] concerns the target Ubiquitin carboxyl-terminal hydrolase 9X (Homo sapiens) (UniProt Q93008). Briefly: Inhibition of recombinant His6-tagged USP9x catalytic domain (unknown origin) assessed as association constant using Ub-AMC as substrate by fluorescence assay.
Experiment [8] deals with Sentrin-specific protease 6 (Homo sapiens) (UniProt Q9GZR1). The experiment is described as follows: Inhibition of recombinant His6-tagged SENP6 catalytic domain (628 to 1112 residues) (unknown origin) at 1 to 25 uM using SUMO2-modified RanGap1 as substrate preincubated for 30 mins followed by substrate addition and measured after 10 mins by Western blot analysis. Put shortly:
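His6-SENP6 catalytic domain (aa 628-1112, 200 nM) treated with inhibitor 30 min at room temperature; SUMOylated His6-RanGap1 (aa 418-588, 3 μM) then added for 10 min at 37 °C; quenched in Laemmli buffer, SDS-PAGE, anti-His6 immunoblot.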

For experiment [9], the system named is K562. Briefly: Inhibition of deubiquitinase in human K562 cells assessed as accumulation of K48-linked HMW-Ub protein at 50 uM measured after 2 hrs by Western blot analysis. It counts as cell-based. The gist of the method:
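K562 cells exposed to compound at 50 μM for 2 h; K48-linked ubiquitin accumulation read by immunoblotting.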

Experiment [10] deals with Ficin (Ficus carica). Briefly: Inhibition of fig ficin at 100 uM using Z-Arg-AMC as substrate preincubated for 30 mins followed by substrate addition by fluorescence assay.
Experiment [11] deals with 26S proteasome (Homo sapiens) (UniProt Q99460+P49721+P20618+P28074+P28062+P28065+P28072+O00487+P25786+P25787+P25788+P25789+P28066+P60900+O14818+Q8TAA3+P40306+A5LHX3+P49720+P28070+Q99436+Q16186+P35998+P62191+P43686+P62333+P17980+P62195+Q13200+O43242+O00232+O00231+Q15008+P51665+Q9UNM6+P55036+P48556+P60896). The experiment is described as follows: Inhibition of 26S proteasome in HEK293T cells expressing GFP-fused Ub G76V mutant assessed as increase in GFP fluorescence. The class given is cell-based. Put shortly: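 HEK 293T cells expressing G76V Ub-GFP, a fusion uncleavable by DUBs that reports ubiquitin-proteasome flux, treated with compound. GFP fluorescence was the read-out, with bortezomib as proteasome-inhibitor reference.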

In experiment [12] the target is Ubiquitin carboxyl-terminal hydrolase 9X (Homo sapiens) (UniProt Q93008). Briefly: Inhibition of recombinant human N-terminal His6-tagged USP9x assessed as association constant using Cy5-UbVME as substrate preincubated for 15 mins followed by substrate addition and measured after 7 mins by fluorescence assay.
Sequence of Ubiquitin carboxyl-terminal hydrolase 9X (Homo sapiens) (Q93008 whole entry, the tested form may be a part): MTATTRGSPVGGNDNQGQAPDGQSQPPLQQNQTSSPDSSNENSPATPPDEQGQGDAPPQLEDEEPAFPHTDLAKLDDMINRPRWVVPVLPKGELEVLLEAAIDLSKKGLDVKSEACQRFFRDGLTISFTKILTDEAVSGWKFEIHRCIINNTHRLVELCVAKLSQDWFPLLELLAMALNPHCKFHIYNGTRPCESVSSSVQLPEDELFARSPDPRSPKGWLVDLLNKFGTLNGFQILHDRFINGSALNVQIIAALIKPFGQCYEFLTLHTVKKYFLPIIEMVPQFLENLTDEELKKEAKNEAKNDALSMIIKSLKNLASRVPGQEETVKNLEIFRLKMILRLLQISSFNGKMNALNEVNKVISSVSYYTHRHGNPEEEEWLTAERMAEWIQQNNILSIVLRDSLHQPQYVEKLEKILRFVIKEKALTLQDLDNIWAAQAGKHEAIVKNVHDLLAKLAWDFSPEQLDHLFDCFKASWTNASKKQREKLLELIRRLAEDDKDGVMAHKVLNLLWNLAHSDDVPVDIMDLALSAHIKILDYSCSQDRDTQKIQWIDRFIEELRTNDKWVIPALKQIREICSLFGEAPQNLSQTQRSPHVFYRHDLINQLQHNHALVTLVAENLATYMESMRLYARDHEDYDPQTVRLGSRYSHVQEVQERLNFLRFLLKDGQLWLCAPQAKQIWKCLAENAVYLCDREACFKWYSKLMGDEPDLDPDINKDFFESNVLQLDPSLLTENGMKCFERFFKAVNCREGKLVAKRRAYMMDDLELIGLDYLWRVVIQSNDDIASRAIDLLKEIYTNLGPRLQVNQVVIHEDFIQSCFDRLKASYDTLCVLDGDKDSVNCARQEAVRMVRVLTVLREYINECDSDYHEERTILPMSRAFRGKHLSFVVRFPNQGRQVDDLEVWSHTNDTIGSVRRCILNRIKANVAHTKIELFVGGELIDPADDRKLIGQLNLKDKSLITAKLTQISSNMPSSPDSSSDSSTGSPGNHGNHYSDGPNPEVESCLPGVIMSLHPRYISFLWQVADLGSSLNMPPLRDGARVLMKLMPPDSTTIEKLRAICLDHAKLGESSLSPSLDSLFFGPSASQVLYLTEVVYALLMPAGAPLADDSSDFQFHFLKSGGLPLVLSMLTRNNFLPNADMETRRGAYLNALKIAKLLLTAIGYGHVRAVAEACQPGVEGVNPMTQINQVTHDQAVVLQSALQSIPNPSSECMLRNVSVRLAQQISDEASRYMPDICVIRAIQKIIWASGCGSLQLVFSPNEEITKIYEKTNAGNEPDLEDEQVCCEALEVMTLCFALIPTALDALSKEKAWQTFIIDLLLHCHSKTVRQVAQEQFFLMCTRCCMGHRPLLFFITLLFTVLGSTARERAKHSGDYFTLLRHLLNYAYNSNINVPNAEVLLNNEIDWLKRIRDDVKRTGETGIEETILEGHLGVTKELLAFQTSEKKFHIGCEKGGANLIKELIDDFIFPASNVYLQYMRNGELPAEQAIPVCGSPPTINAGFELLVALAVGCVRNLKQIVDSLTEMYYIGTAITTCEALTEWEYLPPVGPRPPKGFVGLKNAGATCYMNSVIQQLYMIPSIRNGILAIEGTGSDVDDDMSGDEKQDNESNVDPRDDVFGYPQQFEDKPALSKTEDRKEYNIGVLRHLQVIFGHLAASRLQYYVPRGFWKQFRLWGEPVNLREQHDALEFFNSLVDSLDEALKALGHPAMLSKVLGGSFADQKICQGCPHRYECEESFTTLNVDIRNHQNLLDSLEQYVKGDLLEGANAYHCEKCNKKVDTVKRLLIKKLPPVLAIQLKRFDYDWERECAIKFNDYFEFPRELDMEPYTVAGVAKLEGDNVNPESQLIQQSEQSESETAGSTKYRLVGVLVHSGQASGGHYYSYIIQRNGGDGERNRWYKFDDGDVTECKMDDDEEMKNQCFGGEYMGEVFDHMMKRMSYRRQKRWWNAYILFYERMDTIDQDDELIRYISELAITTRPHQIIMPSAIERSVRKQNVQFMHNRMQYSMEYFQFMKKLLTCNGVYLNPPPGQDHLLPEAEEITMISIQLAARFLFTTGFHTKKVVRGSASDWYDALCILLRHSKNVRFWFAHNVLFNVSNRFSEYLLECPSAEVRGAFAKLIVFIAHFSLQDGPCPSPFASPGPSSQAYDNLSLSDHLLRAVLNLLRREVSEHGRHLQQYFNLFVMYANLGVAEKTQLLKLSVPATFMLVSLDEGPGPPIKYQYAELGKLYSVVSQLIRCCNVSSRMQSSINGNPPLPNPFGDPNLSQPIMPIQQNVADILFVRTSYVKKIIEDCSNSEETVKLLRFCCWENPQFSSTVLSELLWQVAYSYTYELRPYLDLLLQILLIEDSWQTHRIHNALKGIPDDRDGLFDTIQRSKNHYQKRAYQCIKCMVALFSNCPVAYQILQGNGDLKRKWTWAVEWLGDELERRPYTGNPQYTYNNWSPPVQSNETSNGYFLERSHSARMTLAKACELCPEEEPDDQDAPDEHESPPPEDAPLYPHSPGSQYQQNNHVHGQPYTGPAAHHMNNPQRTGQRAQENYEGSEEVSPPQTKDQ
The test system of experiment [13] is MCF7. The experiment is described as follows: Cytotoxicity against human MCF7 cells assessed as decrease in cell viability treated every 24 hrs measured after 72 hrs by alamar blue assay. It counts as functional, cell-based. Put shortly: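 MCF7 or B16/F10 cells dosed with compound every 24 h. Viable cells were quantified with Alamar Blue after 72 h.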
Experiment [14] is filed under the species Homo sapiens. The experiment is described as follows: Inhibition of deubiquitinase in HEK293T cells expressing N-terminal HA-tagged ubiquitin assessed as stabilization of HMW-Ub proteins at 100 uM after 2 hrs by Western blot analysis. The class given is cell-based.
For experiment [15], the species on record is Homo sapiens. The experiment is described as follows: Inhibition of deubiquitinase in HEK293T cells expressing N-terminal HA-tagged ubiquitin assessed as stabilization of HMW-Ub proteins at 30 uM after 2 hrs by Western blot analysis. The class given is cell-based. Put shortly:
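Lysate of HEK 293T cells expressing HA-ubiquitin, incubated with inhibitor or DMSO vehicle at 37 °C for up to 2 h. Reactions quenched with reducing Laemmli buffer. Remaining high-molecular-weight ubiquitinated proteins assessed by SDS-PAGE and anti-HA immunoblot, relative to DMSO control at time 0. Duplicate runs.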

For experiment [16], the species on record is Homo sapiens. Briefly: Inhibition of deubiquitinase in HEK293T cells expressing N-terminal HA-tagged ubiquitin assessed as stabilization of HMW-Ub proteins by measuring half life at 250 uM after 2 hrs by Western blot analysis. The class given is cell-based.
The species entered for experiment [17] is Homo sapiens. The experiment is described as follows: Inhibition of deubiquitinase in HEK293T cells expressing N-terminal HA-tagged ubiquitin assessed as stabilization of HMW-Ub proteins at 25 uM after 2 hrs by Western blot analysis. It counts as cell-based.
The species entered for experiment [18] is Homo sapiens. The experiment is described as follows: Inhibition of deubiquitinase in HEK293T cells expressing N-terminal HA-tagged ubiquitin assessed as stabilization of HMW-Ub proteins by measuring half life at 500 uM after 2 hrs by Western blot analysis. The class given is cell-based.
The species entered for experiment [19] is Homo sapiens. The experiment is described as follows: Inhibition of deubiquitinase in HEK293T cells expressing N-terminal HA-tagged ubiquitin assessed as stabilization of HMW-Ub proteins at 1 uM after 2 hrs by Western blot analysis. The class given is cell-based.

Each structure is given as a SMILES string. The source made the active and inactive calls. The rule behind the calls is not given here. Where only a bound is given, the exact number is not on record here.

Sequence of Ubiquitin carboxyl-terminal hydrolase 7 (Homo sapiens) (Q93009 whole entry, looked up, the tested form may be a part): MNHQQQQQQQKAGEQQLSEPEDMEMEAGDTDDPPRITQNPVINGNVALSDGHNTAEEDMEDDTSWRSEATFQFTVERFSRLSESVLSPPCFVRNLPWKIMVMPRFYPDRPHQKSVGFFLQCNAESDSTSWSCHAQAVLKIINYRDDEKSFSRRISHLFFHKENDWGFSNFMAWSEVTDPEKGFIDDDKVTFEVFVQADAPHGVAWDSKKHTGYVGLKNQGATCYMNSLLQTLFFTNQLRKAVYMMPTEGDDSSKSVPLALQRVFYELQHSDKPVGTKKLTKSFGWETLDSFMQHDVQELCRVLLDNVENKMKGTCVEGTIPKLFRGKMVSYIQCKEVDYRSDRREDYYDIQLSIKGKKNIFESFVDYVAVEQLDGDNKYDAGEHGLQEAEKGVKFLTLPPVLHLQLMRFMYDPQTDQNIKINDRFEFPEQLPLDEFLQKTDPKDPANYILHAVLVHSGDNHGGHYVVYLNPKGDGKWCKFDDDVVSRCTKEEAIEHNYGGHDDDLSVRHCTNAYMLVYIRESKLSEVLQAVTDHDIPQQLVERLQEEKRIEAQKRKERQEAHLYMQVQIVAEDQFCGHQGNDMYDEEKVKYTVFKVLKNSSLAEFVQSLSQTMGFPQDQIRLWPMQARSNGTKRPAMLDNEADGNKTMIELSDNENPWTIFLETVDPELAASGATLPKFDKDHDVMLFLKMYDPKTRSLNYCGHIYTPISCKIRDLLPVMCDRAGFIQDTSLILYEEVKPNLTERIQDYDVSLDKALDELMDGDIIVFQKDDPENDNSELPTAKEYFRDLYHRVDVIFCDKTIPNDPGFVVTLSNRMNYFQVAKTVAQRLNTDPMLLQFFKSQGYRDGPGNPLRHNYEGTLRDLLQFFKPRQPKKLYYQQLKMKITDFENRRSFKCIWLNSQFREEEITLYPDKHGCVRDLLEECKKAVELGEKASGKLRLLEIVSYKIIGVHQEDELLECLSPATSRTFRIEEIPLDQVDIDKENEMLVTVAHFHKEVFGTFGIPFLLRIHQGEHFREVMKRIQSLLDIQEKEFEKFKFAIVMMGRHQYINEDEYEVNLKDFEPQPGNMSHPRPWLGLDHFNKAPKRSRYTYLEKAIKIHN
Sequence of Sentrin-specific protease 6 (Homo sapiens) (Q9GZR1 whole entry, the tested form may be a part): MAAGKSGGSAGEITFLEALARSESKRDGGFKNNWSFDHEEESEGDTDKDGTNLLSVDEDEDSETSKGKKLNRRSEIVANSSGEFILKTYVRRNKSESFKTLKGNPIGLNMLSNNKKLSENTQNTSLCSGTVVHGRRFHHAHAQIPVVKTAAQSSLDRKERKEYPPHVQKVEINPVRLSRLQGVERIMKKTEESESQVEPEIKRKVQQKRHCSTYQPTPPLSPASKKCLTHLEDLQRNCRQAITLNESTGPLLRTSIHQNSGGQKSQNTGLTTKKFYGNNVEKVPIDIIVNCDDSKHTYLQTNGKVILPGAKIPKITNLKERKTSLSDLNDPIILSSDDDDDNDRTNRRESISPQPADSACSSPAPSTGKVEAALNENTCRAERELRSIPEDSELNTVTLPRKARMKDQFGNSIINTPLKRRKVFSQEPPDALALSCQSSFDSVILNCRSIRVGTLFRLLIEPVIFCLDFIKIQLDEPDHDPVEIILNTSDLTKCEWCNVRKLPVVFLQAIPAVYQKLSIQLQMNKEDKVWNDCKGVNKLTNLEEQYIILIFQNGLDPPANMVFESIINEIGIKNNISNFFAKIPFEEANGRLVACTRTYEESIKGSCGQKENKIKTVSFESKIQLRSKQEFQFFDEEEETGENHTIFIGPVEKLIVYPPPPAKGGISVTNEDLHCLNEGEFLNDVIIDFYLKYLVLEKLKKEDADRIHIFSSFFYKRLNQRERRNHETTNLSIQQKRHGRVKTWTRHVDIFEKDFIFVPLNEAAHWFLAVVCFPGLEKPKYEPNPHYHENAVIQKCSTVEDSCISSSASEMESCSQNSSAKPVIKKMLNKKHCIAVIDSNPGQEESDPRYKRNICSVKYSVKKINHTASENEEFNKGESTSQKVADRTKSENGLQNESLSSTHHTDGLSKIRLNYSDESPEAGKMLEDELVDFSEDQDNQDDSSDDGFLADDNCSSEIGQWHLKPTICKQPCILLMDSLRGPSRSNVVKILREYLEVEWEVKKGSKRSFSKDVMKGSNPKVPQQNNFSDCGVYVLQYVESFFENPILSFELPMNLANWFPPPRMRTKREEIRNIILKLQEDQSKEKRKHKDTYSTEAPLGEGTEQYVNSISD

The EC50 is the concentration needed to bring the measured effect to its halfway point. Consider `O=C(Oc1ccccc1)Oc1ccccc1`, for which the EC50 in experiment [1] is greater than 150 µM.
On to `NCc1ccc(OC(=O)Oc2ccc(Br)cc2)cc1`, for which the K was found to be 8 M⁻¹ s⁻¹ in [2] and 6 M⁻¹ s⁻¹ in [7]. The half-maximal effective concentration (EC50) is less than 50 µM in [3], 40 µM in [4] and 30 µM in experiment [1]. Moreover, the inhibition result in [5] and in [9] was “Active” throughout. The inhibition entry in [6], in experiment [8], in experiment [10] and in experiment [11] was “inactive” in each case.
Take `Cc1ccc(OC(=O)Oc2ccc(CN)cc2)cc1`: the EC50 in experiment [1] was 250 µM.
`CC(C)COC(=O)Oc1ccc(CN)cc1`: in experiment [1], the EC50 is greater than 500 µM.
The same measure, in the same setting: the result for `CC(C)(C)OC(=O)NCc1ccc(OC(=O)Oc2ccccc2)cc1` reads greater than 150 µM; that for `CC(C)(C)OC(=O)NCc1ccc(OC(=O)Oc2ccc(Cl)cc2)cc1`, greater than 150 µM.
In the case of `S=C=NCCc1ccccc1`, the K in experiment [12] is 150 M⁻¹ s⁻¹.
`NCc1ccc(O)cc1`: the outcome in experiment [13] was inactive.
With `NCc1ccc(NC(=O)Oc2ccccc2)cc1`, the EC50 in [1] was greater than 150 µM.
With `O=C1/C(=C/c2ccc([N+](=O)[O-])cc2)CS(=O)(=O)C/C1=C\c1ccc([N+](=O)[O-])cc1`, in experiment [14], the inhibition entry was “Active”.
Take `Cc1cc(C(=O)CN2CCCC2)c(C)n1-c1ccc(F)cc1`: the inhibition entry in experiment [15] was “Active”.
Take `C=CC(=O)N1C/C(=C\c2ccc([N+](=O)[O-])cc2)C(=O)/C(=C/c2ccc([N+](=O)[O-])cc2)C1`: the K in experiment [7] amounted to 140 M⁻¹ s⁻¹.
`NCc1ccc(OC(=O)Oc2ccc(Cl)cc2)cc1`: the K in experiment [2] turned out to be 13 M⁻¹ s⁻¹; in [7], 18 M⁻¹ s⁻¹. Also, the EC50 in experiment [3] is less than 50 µM; in experiment [4], 50 µM; in experiment [1], 30 µM. The inhibition entry in experiment [5] and in experiment [9] was “Active” in each case. Besides, the T1/2 in experiment [16] was greater than 6 h. The inhibition entry in [6], in [8], in experiment [10] and in [11] was “inactive” in each case.
Turning to `NCc1ccc(OC(=O)Oc2ccc(F)cc2)cc1`, the EC50 in experiment [1] is 300 µM.
As for `Cc1ccc(/C=C2\CNC/C(=C\c3ccc(C)cc3)C2=O)cc1`, the inhibition entry in experiment [17] is “Active”.
For `CC(C)(C)CNCc1ccc(OC(=O)Oc2ccc3ccccc3c2)cc1`, in experiment [2], the K was 21 M⁻¹ s⁻¹. Further, the K result in experiment [7] was “inactive”. For the same compound, the EC50 in experiment [1] came out at 30 µM.
As to `NCc1ccc(OC(=O)Oc2ccccc2)cc1`, in experiment [18], the T1/2 is greater than 0.5 h. Besides, the EC50 in [4] was 250 µM; in experiment [1], 210 µM.
With `O=C(Oc1ccccc1)Oc1ccc(CNCc2ccc(Cl)cc2)cc1`, the half-maximal effective concentration (EC50) in experiment [1] stood at 300 µM.
On to `NCc1ccc(CC(=O)Oc2ccccc2)cc1`, for which the EC50 in experiment [1] was greater than 150 µM.
Still for that read-out and setting: the result for `NCc1ccc(OC(=O)Cc2ccccc2)cc1` reads greater than 150 µM.
For `NCc1ccc(OC(=O)Oc2cccc3ccccc23)cc1`, in [2], the K result is “inactive”. Further, the EC50 in experiment [3] is less than 50 µM; in experiment [1], 40 µM. The inhibition result in experiment [5] and in experiment [9] was “Active” in each case. The inhibition result in experiment [6], in experiment [10] and in [11] was “inactive” throughout. In experiment [7], the K was 17 M⁻¹ s⁻¹.
Take `COc1ccc(OC(=O)Oc2cccc(OC)c2)cc1`: the EC50 in experiment [1] was greater than 150 µM.
For the compound `Oc1ccc2ccccc2c1`, in [13], the result was inactive.
In the case of `CC(C)(C)OC(=O)NCc1ccc(OC(=O)Oc2ccc3ccccc3c2)cc1`, in experiment [1], the EC50 was greater than 150 µM.
On the same count and under the same terms, the figure for `COc1ccc(OC(=O)Oc2ccc(CN)cc2)cc1` is 260 µM; for `Cc1ccc(OC(=O)Oc2cccc(C)c2)cc1` it is greater than 150 µM.
Regarding `CCC[C@H](NC(=O)/C(C#N)=C/c1cccc(Br)n1)c1ccccc1`, the K in experiment [2] turned out to be 66 M⁻¹ s⁻¹; in [7], 50 M⁻¹ s⁻¹.
For the compound `NCc1ccc(OC(=O)Nc2ccccc2)cc1`, in [1], the EC50 is greater than 150 µM.
With `NCc1ccc(OC(=O)Oc2ccccc2Cl)cc1`, in [1], the EC50 worked out at 60 µM.
`CC(C)C[C@H](NC(=O)[C@H](Cc1ccccc1)NC(=O)c1cnccn1)B(O)O`: the inhibition entry in [19] is “inactive”.
Take `CC(C)CNCc1ccc(OC(=O)Oc2ccc3ccccc3c2)cc1`: the EC50 in experiment [1] was found to be 70 µM.
As for `N#CSc1cc(SC#N)c(N)nc1N`, the K in [7] came to 90 M⁻¹ s⁻¹.
